Experimental data taken from ChEMBL document CHEMBL1136492, “Design and syntheses of melanocortin subtype-4 receptor agonists: evolution of the pyridazinone archetype” (Bioorg Med Chem Lett, 2003).

What was measured:
[1] = target: T1, Melanocortin receptor 4 (Homo sapiens, UniProt P32245); assay: Effective concentration for cAMP accumulation relative to alpha-MSH at human MC4R; format: functional
How it was run: (§1)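 cAMP accumulation at human MC4R, measured relative to α-MSH. EC50 is the inflection point of the cAMP dose-response curve. Where no EC50 is given, the value is the accumulation at the highest concentration tested. %Max is the accumulation at 10 µM compound relative to α-MSH. Values are means of at least two separate experiments.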

[2] = target: T1, Melanocortin receptor 4; assay: Percentage of cAMP accumulation at 10 uM of compound relative to alpha-MSH, at human MC4R; format: functional; how it was run: as §1
[3] = target: T1, Melanocortin receptor 4; assay: Percentage of cAMP accumulation of compound relative to alpha-MSH, at human MC4R; format: functional; how it was run: as §1
[4] = target: T1, Melanocortin receptor 4; assay: Concentration required to inhibit binding of [125I]-NDP-alpha-MSH from membranes prepared from CHO cells expressing human melanocortin subtype-4-receptor (MC4R); format: cell membranes
How it was run: (§2)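 Competition binding using membranes from CHO cells expressing human MC4R, with [125I]-NDP-α-MSH as radioligand. IC50 is the compound concentration that inhibits radioligand binding by 50%. Values are means of at least two separate experiments.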

[5] = target: Melanocortin receptor 3 (Homo sapiens, UniProt P41968); assay: Concentration required to inhibit binding of [125I]NDP-alpha-MSH from membranes prepared from CHO cells expressing human melanocortin subtype-3-receptor (MC3R); format: cell membranes
[6] = target: Melanocortin receptor 5 (Homo sapiens, UniProt P33032); assay: Concentration required to inhibit binding of [125I]NDP-alpha-MSH from membranes prepared from CHO cells expressing human melanocortin subtype-5-receptor (MC5R); format: cell membranes
[7] = target: T1, Melanocortin receptor 4; assay: Concentration required to inhibit binding of [125I]NDP-alpha-MSH from membranes prepared from CHO cells expressing human MC4R; format: cell membranes; how it was run: as §2

T1 sequence (P32245 whole entry): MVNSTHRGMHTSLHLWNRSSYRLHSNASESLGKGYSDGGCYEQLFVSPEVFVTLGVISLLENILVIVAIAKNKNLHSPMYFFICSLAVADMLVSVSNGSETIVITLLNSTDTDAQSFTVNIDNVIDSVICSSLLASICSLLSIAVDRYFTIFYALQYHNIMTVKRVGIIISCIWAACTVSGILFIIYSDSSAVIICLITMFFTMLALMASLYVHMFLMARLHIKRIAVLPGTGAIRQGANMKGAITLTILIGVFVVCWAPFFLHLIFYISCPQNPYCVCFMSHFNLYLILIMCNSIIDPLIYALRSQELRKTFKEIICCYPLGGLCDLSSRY
Chain of Melanocortin receptor 5 (P33032 whole entry): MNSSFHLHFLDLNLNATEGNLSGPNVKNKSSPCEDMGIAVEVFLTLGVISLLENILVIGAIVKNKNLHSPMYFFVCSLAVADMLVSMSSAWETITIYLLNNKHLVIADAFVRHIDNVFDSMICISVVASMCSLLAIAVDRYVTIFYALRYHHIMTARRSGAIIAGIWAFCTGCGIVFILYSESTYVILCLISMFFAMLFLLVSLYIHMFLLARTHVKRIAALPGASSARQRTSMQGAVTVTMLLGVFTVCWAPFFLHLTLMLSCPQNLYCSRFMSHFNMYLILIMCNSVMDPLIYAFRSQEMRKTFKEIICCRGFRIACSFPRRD
Chain of Melanocortin receptor 3 (P41968 whole entry): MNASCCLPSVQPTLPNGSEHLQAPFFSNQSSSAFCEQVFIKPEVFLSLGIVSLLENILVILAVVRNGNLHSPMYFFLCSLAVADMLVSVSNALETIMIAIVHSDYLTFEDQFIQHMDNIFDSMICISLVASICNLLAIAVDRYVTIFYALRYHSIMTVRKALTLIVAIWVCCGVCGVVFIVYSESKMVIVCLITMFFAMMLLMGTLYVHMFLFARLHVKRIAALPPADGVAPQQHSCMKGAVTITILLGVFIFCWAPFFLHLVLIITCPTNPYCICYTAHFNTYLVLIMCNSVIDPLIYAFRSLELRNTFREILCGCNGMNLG

Row | EC50 [1] | Max [2] | Max [3] | IC50 [4] | IC50 [5] | IC50 [6] | IC50 [7] | SMILES
1 | 250 nM |  |  | 380 nM |  |  |  | COc1ccc(-n2nc(Sc3ccc(Cl)cc3)cc(CC[C@@H](C)NC(=O)[C@H]3CNC[C@@H]3c3ccccc3)c2=O)cc1 [listing 1 of 3 here]
2 | 3060 nM |  | 34% | 144 nM |  |  |  | COc1ccc(-n2nc(Sc3ccc(Cl)cc3)cc(CCC(=O)N[C@@H]3CCc4ccccc4NC3=O)c2=O)cc1
3 | > 5000 nM |  | 28% | 2750 nM |  |  |  | COc1ccc(-n2nc(Sc3ccc(Cl)cc3)cc(CCCNC(=O)[C@H]3CCNC[C@@H]3c3ccccc3)c2=O)cc1
4 |  | 103% | 97% |  |  |  |  | COc1ccc(-n2nc(Sc3ccc(Cl)cc3)cc(CC[C@@H](C)NC(=O)[C@H]3CNC[C@@H]3c3ccccc3)c2=O)cc1 [listing 2 of 3 here]
5 | 5800 nM |  | 67% | 975 nM |  |  |  | COc1ccc(-n2nc(Sc3ccc(Cl)cc3)cc(CC[C@H](C)NC(=O)[C@H]3CNC[C@@H]3c3ccccc3)c2=O)cc1
6 | 4050 nM | 54% |  | 2240 nM |  |  |  | COc1ccc(-n2nc(Sc3ccc(Cl)cc3)cc(CC[C@@H](C)NC(=O)[C@H]3CNCC[C@H]3c3ccccc3)c2=O)cc1
7 | 820 nM |  | 22% | 1240 nM |  |  |  | COc1ccc(-n2nc(Sc3ccc(Cl)cc3)cc(CCCNC(=O)[C@H]3CNC[C@@H]3c3ccccc3)c2=O)cc1
8 |  | 5% |  | 2990 nM |  |  |  | COc1ccc(-n2nc(Sc3ccc(Cl)cc3)cc(CC[C@H](C)NC(=O)[C@@H]3CNCC[C@H]3c3ccccc3)c2=O)cc1
9 |  | 13% |  | 9020 nM |  |  |  | COc1ccc(-n2nc(Sc3ccc(Cl)cc3)cc(CC[C@H](C)NC(=O)[C@H]3CNCC[C@H]3c3ccccc3)c2=O)cc1
10 | > 5000 nM | 32% |  | 2060 nM |  |  |  | COc1ccc(-n2nc(Sc3ccc(Cl)cc3)cc(CC[C@@H](C)NC(=O)[C@@H]3CNCC[C@H]3c3ccccc3)c2=O)cc1
11 |  | 15% |  |  |  |  | 5600 nM | COc1ccc(-n2nc(Sc3ccc(Cl)cc3)cc(CCC(=O)NCCOc3ccccc3)c2=O)cc1
12 | 405 nM |  |  | 190 nM |  |  |  | COc1ccc(-n2nc(Sc3ccc(Cl)cc3)cc(CC[C@@H](C)NC(=O)[C@H]3CNC[C@@H]3c3ccccc3)c2=O)cc1 [listing 3 of 3 here]
13 | 500 nM |  | 20% | 1970 nM |  |  |  | COc1ccc(-n2nc(Sc3ccc(Cl)cc3)cc(CCCNC(=O)[C@H]3CNCC[C@@H]3c3ccccc3)c2=O)cc1
14 | 1730 nM | 65% |  | 1200 nM |  |  |  | COc1ccc(-n2nc(Sc3ccc(Cl)cc3)cc(CC[C@H](C)NC(=O)[C@H]3CNCC[C@@H]3c3ccccc3)c2=O)cc1

Further lines, the molecule ahead of its results:

Row | SMILES | EC50 [1] | Max [2] | Max [3] | IC50 [4] | IC50 [5] | IC50 [6] | IC50 [7]
15 | COc1ccc(-n2nc(Sc3ccc(Cl)cc3)cc(CC[C@@H](C)NC(=O)[C@@H]3CNCC[C@@H]3c3ccccc3)c2=O)cc1 | > 5000 nM | 38% |  |  |  |  | 
16 | COc1ccc(-n2nc(Sc3ccc(Cl)cc3)cc(CCC(C)NC(=O)[C@H]3CCNC[C@@H]3c3ccccc3)c2=O)cc1 (stereo partly drawn) | 260 nM |  | 79% | 339 nM |  |  | 
17 | COc1ccc(-n2nc(Sc3ccc(Cl)cc3)cc(CC[C@H](C)NC(=O)[C@@H]3CNCC[C@@H]3c3ccccc3)c2=O)cc1 |  | 12% |  |  |  |  | 
18 | COc1ccc(-n2nc(Sc3ccc(Cl)cc3)cc(CCC(C)NC(=O)[C@H]3CNCC[C@@H]3c3ccccc3)c2=O)cc1 (stereo partly drawn) | 227 nM |  | 82% | 41 nM |  |  | 
19 | COc1ccc(-n2nc(Sc3ccc(Cl)cc3)cc(CC[C@@H](C)NC(=O)[C@H]3CNCC[C@@H]3c3ccccc3)c2=O)cc1 | 177 nM | 77% |  | 33 nM | 2170 nM | 1410 nM | 
20 | COc1ccc(-n2nc(Sc3ccc(Cl)cc3)cc(CC[C@@H](C)NC(=O)[C@H]3CCNC[C@@H]3c3ccccc3)c2=O)cc1 | 237 nM | 85% |  | 130 nM |  |  | 
21 | COc1ccc(-n2nc(Sc3ccc(Cl)cc3)cc(CC(C)CNC(=O)[C@H]3CNCC[C@@H]3c3ccccc3)c2=O)cc1 (stereo partly drawn) | > 5000 nM |  | 35% | 2170 nM |  |  | 
22 | COc1ccc(-n2nc(Sc3ccc(Cl)cc3)cc(CCC(=O)NC3CCCCNC3=O)c2=O)cc1 (stereo not drawn) |  | 0% |  |  |  |  | 2.27 nM
23 | COc1ccc(-n2nc(Sc3ccc(Cl)cc3)cc(C(C)CCNC(=O)[C@H]3CNCC[C@@H]3c3ccccc3)c2=O)cc1 (stereo partly drawn) | > 5000 nM |  | 31% | 3930 nM |  |  | 
24 | O=C(N[C@H](Cc1ccc(Cl)cc1)C(=O)N1CCC(Cn2cncn2)(C2CCCCC2)CC1)[C@H]1CCc2ccccc2N1 |  |  | 97% | 1.2 nM |  |  | 
